# Experimental data collected from several papers.
# Protocols differ between the studies behind these lines. pIC50: −log10 of the molar value.
# CHRM2: Muscarinic acetylcholine receptor M2 (CHRM2, Homo sapiens, UniProt P08172)
# CDK4 with cyclin D3: Cyclin-dependent kinase 4, with cyclin D3 (CDK4, Homo sapiens, UniProt P11802)
# CDK4 with cyclin D1: Cyclin-dependent kinase 4, with cyclin D1 (CDK4, Homo sapiens, UniProt P11802)
# AMY2: Pancreatic alpha-amylase (AMY2, Sus scrofa, UniProt P00690)
target,read-out,mode,technique,setting,pIC50,Compound
CHRM2,ligand displacement,,radioligand,cell membranes,5.19,O=C(CCNC(=O)CNC(=O)CC(c1ccccc1)(c1ccccc1)c1ccccc1)NCC1CCN(Cc2ccc(F)cc2)CC1
CDK4 with cyclin D3,enzyme activity,inhibitor,radiometric,,6.70,CNS(=O)(=O)c1ccc(Nc2ncc(C(F)(F)F)c(N3CCC(C)(O)CC3)n2)c(C)c1
CHRM2,cAMP,antagonist,,,5.29,CN1CCC(CNc2ccc3ncc(-c4cccc(OC(F)(F)F)c4)n3n2)CC1
"Cyclin-dependent kinase 19, with cyclin C (CDK19, Homo sapiens, UniProt Q9BWU1)",enzyme activity,inhibitor,,,< 6.00,Cc1cc(O)c(-c2ccc([C@@H](C)CN(C)C)cc2)c2c1[nH]c(=O)c1sccc12
CDK4 with cyclin D3,enzyme activity,inhibitor,radiometric,,6.08,CNS(=O)(=O)c1ccc(Nc2ncc(C(F)(F)F)c(N3CCC[C@](C)(O)C3)n2)c(C)c1
"Voltage-dependent L-type calcium channel subunit alpha-1C (CACNA1C, Homo sapiens, UniProt Q13936)",ion current,inhibitor,patch clamp,,< 4.00,COc1ccc2c(c1)CN(C(=O)CCN1CCC(Cc3ccccc3)CC1)CC[S@@+]2[O-]
"Chymotrypsinogen A (Bos taurus, UniProt P00766)",enzyme activity,inhibitor,absorbance,,< 2.76,N=C(N)c1ccc(OCCCCCOc2ccc(C(=N)N)cc2)cc1
CDK4 with cyclin D1,enzyme activity,inhibitor,radiometric,,6.54,CN(C)C(=O)c1cc2cnc(Nc3ccc(-c4cccc5c(=O)cc(N6CCNCC6)oc45)cc3)nc2n1C1CCCC1
AMY2,enzyme activity,inhibitor,,,6.00,O=c1cc(-c2ccc(O)c(O)c2)oc2c(Br)c(O)c(Br)c(O)c12
CDK4 with cyclin D1,enzyme activity,inhibitor,radiometric,,8.38,CN(C)C(=O)c1cc2cnc(Nc3ccc4c(=O)cc(N5CCOCC5)oc4c3)nc2n1C1CCCC1
AMY2,enzyme activity,inhibitor,,,5.43,O=c1c(O)c(-c2ccc(O)cc2)oc2c(Br)c(O)c(Br)c(O)c12
CDK4 with cyclin D1,enzyme activity,inhibitor,radiometric,,6.34,CN(C)C(=O)c1cc2cnc(Nc3ccc(-c4cccc5c(=O)cc(N6CCOCC6)oc45)cn3)nc2n1C1CCCC1
AMY2,enzyme activity,inhibitor,,,4.98,O=c1c(O)c(-c2ccc(O)cc2)oc2cc(O)cc(O)c12
CDK4 with cyclin D1,enzyme activity,inhibitor,radiometric,,< 5.00,CN(C)C(=O)c1cc2cnc(Nc3cccc4c(=O)cc(N5CCOCC5)oc34)nc2n1C1CCCC1
"Kinesin-like protein KIF18B (Homo sapiens, UniProt Q86Y91)",ATPase activity,inhibitor,,,< 4.00,CC(C)(C)NS(=O)(=O)c1cccc(C(=O)N2CC3(CCC4(CC4)CC3)c3cc(NS(C)(=O)=O)ccc32)c1
CDK4 with cyclin D1,enzyme activity,inhibitor,radiometric,,5.97,COc1ccc(-c2oc3cc(Nc4ncc5cc(C(=O)N(C)C)n(C6CCCC6)c5n4)ccc3c(=O)c2F)cc1
CDK4 with cyclin D3,enzyme activity,inhibitor,radiometric,,5.46,CNS(=O)(=O)c1ccc(Nc2ncc(C(F)(F)F)c([C@H]3CC[C@@](C)(O)CC3)n2)c(C)c1
CDK4 with cyclin D1,enzyme activity,inhibitor,radiometric,,7.91,CN(C)C(=O)c1cc2cnc(Nc3ccc(-c4ccc5c(=O)cc(N6CCOCC6)oc5c4)c(F)c3)nc2n1C1CCCC1
CHRM2,ligand displacement,,radioligand,cell membranes,4.86,O=C(CCNC(=O)CNC(=O)CC(c1ccccc1)(c1ccccc1)c1ccccc1)NC[C@H]1CCCN(Cc2ccc(F)cc2)C1
